Source: ChEMBL document CHEMBL1629511, “Naphthylchalcones induce apoptosis and caspase activation in a leukemia cell line: The relationship between mitochondrial damage, oxidative stress, and cell death” (Bioorg Med Chem, 2010)
Activity calls are given as the source filed them. No cut-off for these calls is given here.

Experiments:
L1210 [1] = experiment: Induction of apoptosis in mouse L1210 cells assessed as decrease in intracellular ATP concentration at IC50 concentration measured up to 24 hrs; format: functional, cell-based
Method in brief: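 Intracellular ATP: 1 × 10⁶ L1210 cells were treated for up to 24 h. Extracts were made in 1.25% trichloroacetic acid, kept on ice 30 min, neutralized with 1 M Tris–acetate pH 7.5 and centrifuged. Luciferin–luciferase bioluminescence was read and normalized to the cell death percentage over the incubation.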

L1210 [2] = experiment: Cytotoxicity against mouse L1210 cells after 24 hrs by MTT assay in presence of catalase; format: functional, cell-based; conditions: L1210, 24 h
Method in brief: (§1)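 L1210 cells at 1 × 10⁵/well were exposed for 24 h to 1–100 µM compound together with catalase 5000 U/ml, SOD 250 U/ml or Trolox 200 µM. Additive-only controls were run in parallel. Viability was read by MTT (2 h, formazan in DMSO, A540) in triplicate.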

L1210 [3] = experiment: Induction of ROS production in mouse L1210 cells at IC50 concentration after 4 hrs
L1210 [4] = experiment: Induction of apoptosis in mouse L1210 cells assessed as increase in catalase activity at IC50 concentration measured after 24 hrs; format: functional, cell-based
Method in brief: (§2)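 Homogenates came from 6 × 10⁶ L1210 cells after 24 h treatment. GPx was measured with 150 µg protein as NADPH loss at 340 nm. Catalase followed Aebi with 60 µg protein. GST was measured as the GSH–CDNB conjugate at 340 nm. Activities were protein-normalized and given as % of control.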

CCRF-CEM [5] = experiment: Cytotoxicity against human CEM cells after 24 hrs by MTT assay; format: functional, cell-based
Method in brief: (§3)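 MTT assay on L1210 or CEM cells grown in DMEM with 10% heat-inactivated FBS. Cells were seeded at 1 × 10⁵/well for 24 h or 5 × 10⁴/well for 48 h, in triplicate, with 1–100 µM compound (DMSO ≤1%). MTT was added for 2 h at 37 °C, formazan dissolved in DMSO, and A540 read. IC50 came from a Hill concentration–response fit.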

L1210 [6] = experiment: Induction of apoptosis in mouse L1210 cells assessed as increase in glutathione S-transferase activity at IC50 concentration measured after 24 hrs; format: functional, cell-based; method in brief: as §2
L1210 [7] = experiment: Induction of apoptosis in mouse L1210 cells assessed as increase in caspase 3 activity at IC50 concentration after 2 to 4 hrs; format: functional, cell-based
Method in brief: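 3 × 10⁶ L1210 cells were treated for 2 or 4 h at 37 °C, then lysed in HEPES pH 7.4 buffer with protease inhibitors, CHAPS and DTT. Extract (50 µg protein) was incubated with 10 µM Ac-DEVD-AMC for 2 h at 37 °C. AMC fluorescence was read at ex 380/em 465 nm, blank-subtracted, and expressed per hour per µg protein (Lowry).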

L1210 [8] = experiment: Cytotoxicity against mouse L1210 cells after 24 hrs by MTT assay in presence of superoxide dismutase; format: functional, cell-based; conditions: L1210, 24 h; method in brief: as §1
L1210 [9] = experiment: Induction of lipid peroxidation in mouse L1210 cells at IC50 concentration after 24 hrs by TBARS method; format: functional, cell-based
Method in brief: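 Homogenates came from 4 × 10⁶ L1210 cells after 24 h treatment. 400 µg protein was mixed with 60 mM Tris–HCl pH 7.4, 0.1 mM DPTA, TCA and 0.73% TBA, boiled 2 h, cooled and centrifuged. A535 was converted to nmol TBARS per µg protein using the MDA extinction coefficient.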

L1210 [10] = experiment: Cytotoxicity against mouse L1210 cells after 24 hrs by MTT assay in presence of Trolox; format: functional, cell-based; conditions: L1210, 24 h; method in brief: as §1
L1210 [11] = experiment: Induction of apoptosis in mouse L1210 cells assessed as increase in total glutathione level at IC50 concentration measured after 24 hrs; format: functional, cell-based
Method in brief: (§4)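 Homogenates came from 3 × 10⁶ L1210 cells after 24 h treatment (phosphate/NaCl/Triton lysis, sonication, 10,000 rpm spin). Total glutathione was measured by the glutathione reductase recycling method (50 µg protein, 75 µM DTNB, 120 µM NADPH, 4 U/ml GR) at 405 nm against a GSH standard. GSSG = (TG − GSH)/2. Values were protein-normalized and given as % of control.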

CCRF-CEM [12] = experiment: Cytotoxicity against human CEM cells after 72 hrs by MTT assay; format: functional, cell-based
L1210 [13] = experiment: Induction of apoptosis in mouse L1210 cells assessed as increase in glutathione peroxidase activity at IC50 concentration measured after 24 hrs; format: functional, cell-based; method in brief: as §2
L1210 [14] = experiment: Induction of apoptosis in mouse L1210 cells assessed as DNA fragmentation at IC50 concentration after 24 hrs by agarose gel electrophoresis analysis; format: functional, cell-based
Method in brief: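 3 × 10⁶ L1210 cells were treated for 24 h, washed with cold PBS, then lysed in EDTA/Tris pH 8.0/NP-40/proteinase K buffer at 50 °C for 2 h. DNA was ethanol-precipitated, washed, treated with RNase A at 37 °C for 1 h and resolved by agarose gel electrophoresis beside a size standard.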

L1210 [15] = experiment: Induction of apoptosis in mouse L1210 cells assessed as decrease in mitochondrial membrane potential at IC50 concentration after 4 hrs using JC-1 staining by spectrofluorimetric analysis; format: functional, cell-based
Method in brief: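 L1210 cells at 5 × 10⁵/well were treated for 4 h, then stained with JC-1 (10 µg/ml) for 20 min at 37 °C, washed and resuspended in PBS. Fluorescence was read with excitation at 488 nm and emission at 590/527 nm. The red/green ratio is expressed relative to control (100%).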

L1210 [16] = experiment: Cytotoxicity against mouse L1210 cells after 48 hrs by MTT assay; format: functional, cell-based; conditions: L1210, 48 h; method in brief: as §3
L1210 [17] = experiment: Induction of apoptosis in mouse L1210 cells assessed as increase in GSH level at IC50 concentration measured after 24 hrs; format: functional, cell-based; method in brief: as §4
L1210 [18] = experiment: Cytotoxicity against mouse L1210 cells after 24 hrs by MTT assay; format: functional, cell-based; conditions: L1210, 24 h; method in brief: as §3
CCRF-CEM [19] = experiment: Cytotoxicity against human CEM cells after 48 hrs by MTT assay; format: functional, cell-based; method in brief: as §3
L1210 [20] = experiment: Cytotoxicity against mouse L1210 cells after 72 hrs by MTT assay; format: functional, cell-based; conditions: L1210, 72 h
L1210 [21] = experiment: Induction of apoptosis in mouse L1210 cells assessed as increase in glutathione reductase activity at IC50 concentration measured after 24 hrs; format: functional, cell-based
L1210 [22] = experiment: Induction of apoptosis in mouse L1210 cells assessed as increase in GSSG level at IC50 concentration measured after 24 hrs; format: functional, cell-based; method in brief: as §4

Row | Structure (SMILES) | Activity (L1210 [1]) | IC50 (L1210 [2]) | Activity (L1210 [3]) | Activity (L1210 [4]) | IC50 (CCRF-CEM [5]) | Activity (L1210 [6]) | Activity (L1210 [7]) | IC50 (L1210 [8]) | Activity (L1210 [9]) | IC50 (L1210 [10]) | Activity (L1210 [11]) | IC50 (CCRF-CEM [12]) | Activity (L1210 [13]) | Activity (L1210 [14]) | Activity (L1210 [15]) | IC50 (L1210 [16]) | Activity (L1210 [17]) | IC50 (L1210 [18]) | IC50 (CCRF-CEM [19]) | IC50 (L1210 [20]) | other results
1 | O=C(/C=C/c1cccc(Cl)c1)c1ccc2ccccc2c1 | Active | 51 µM | Active | inactive | 11 µM | Active | Active | 30 µM | Active | 34 µM | Active | 6 µM | Active | Active | Active | 23 µM | inactive | 38 µM | 12 µM | 10 µM | Activity (L1210 [21]): Active; Activity (L1210 [22]): Active
2 | O=C(/C=C/c1cccc([N+](=O)[O-])c1)c1ccc2ccccc2c1 | Active | 45 µM | Active | inactive | 11 µM | Active | Active | 20 µM | Active | 20 µM | Active | 4 µM | Active | Active | Active | 13 µM | inactive | 24 µM | 11 µM | 14 µM | Activity (L1210 [21]): Active; Activity (L1210 [22]): Active
3 | O=C(/C=C/c1ccccc1)c1ccc2ccccc2c1 | Active | 58 µM | Active | inactive | 12 µM | Active | Active | 31 µM | Active | 39 µM | Active | 5 µM | Active | Active | inactive | 20 µM | Active | 37 µM | 14 µM | 17 µM | Activity (L1210 [21]): Active; Activity (L1210 [22]): Active
